# NPY Y1 blocker: antagonists of human neuropeptide Y receptor Y1; P25929; HEK293-CNG Y1 cells, membrane potential fluorescence; NPY at EC95, then isoproterenol; inhibition, % at 3.6 µM; 200,000 compounds, 1% hits;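 active means inhibition above the campaign mean inhibition of all tested compounds plus 3 SD, cut at about 20% in these data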;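 further: 0% = DMSO wells given NPY plus isoproterenol and 100% = isoproterenol alone without NPY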
#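 Material: HEK293 cells co-expressing NPY Y1 receptor and cyclic-nucleotide gated channel. Timing: compound incubation 1 h at room temperature, readout 45 min post-stimulation. Signal: fluorescence, membrane potential probe.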
# RAM network inh: yeast RAM network inhibition. inhibition, % at 50 µM. 190,000 compounds, 1.8% hits. AID 868. S. cerevisiae dse1pr::URA3 reporter, 5-FOA growth OD615, 2 d; analog-sensitive cbk1-as2 kinase mutant strain;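 active means inhibition above a set limit, 3 SD over mean compound inhibition, cut at about 8.4% in these data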;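 further: 0% = DMSO-only wells with no growth and 100% = 10 µM 1-NA-PP1 full growth; inhibition rescues growth on 5-FOA so higher OD means more RAM inhibition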
# NPY Y2 blocker: antagonists of human neuropeptide Y receptor Y2. NPY-Y2 expressing cells, antagonist mode. 140,000 compounds, 0.99% hits. P49146. inhibition, % at 2.7 µM. AID 793; in the data active means inhibition above about 17%;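 further: 0% = vehicle with agonist challenge and 100% = reference antagonist with challenge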
# Target sequence (P49146 whole entry, looked up): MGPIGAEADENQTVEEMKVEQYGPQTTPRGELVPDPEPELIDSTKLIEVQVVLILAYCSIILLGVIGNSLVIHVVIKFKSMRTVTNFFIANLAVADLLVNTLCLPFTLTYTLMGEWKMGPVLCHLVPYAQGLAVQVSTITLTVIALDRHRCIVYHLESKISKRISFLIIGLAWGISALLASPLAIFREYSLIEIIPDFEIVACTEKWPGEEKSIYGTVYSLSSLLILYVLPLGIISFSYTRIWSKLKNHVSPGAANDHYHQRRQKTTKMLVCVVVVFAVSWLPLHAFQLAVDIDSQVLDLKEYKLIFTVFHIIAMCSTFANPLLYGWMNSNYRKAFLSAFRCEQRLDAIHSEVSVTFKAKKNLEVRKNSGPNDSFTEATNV
# NPY-Y2 PAM-ag: potentiates or activates human NPY-Y2 receptor; P49146; activation, % at 3.6 µM; cells expressing NPY-Y2, potentiator/agonist read-out; 220,000 compounds, 0.45% hits; in the data active means activation above about 27%;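 further: cells stimulated with NPY near EC25 plus isoproterenol at EC100; 0% = vehicle plus submaximal agonist and 100% = vehicle plus saturating agonist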
# NPY1 pot ag: human NPY-Y1 potentiation or agonism, primary screen; P25929; NPY-Y1 expressing cells, potentiator/agonist activation; activation, % at 3.6 µM; 220,000 compounds, 0.37% hits; in the data active means activation above about 33%, passing the limit was not always enough;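 further: cells stimulated with NPY at EC10 then isoproterenol at EC100; 0% = low agonist plus stimulus and 100% = saturating agonist plus stimulus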
# WT yeast gro inh: growth inhibition of WT yeast, mitochondrial fusion screen; AID 1362; 190,000 compounds, 2.1% hits; mitochondrial fusion phenotypic screen, WT strain; inhibition, % at 10 µM; in the data active means inhibition above about 58%; tested in S. cerevisiae
# Numbers without * were called inactive; nt = no result shown. This is a sample that favours compounds with a hit; in the whole collection about 4.9% have one here.
SMILES,NPY Y1 blocker,RAM network inh,NPY Y2 blocker,NPY-Y2 PAM-ag,NPY1 pot ag,WT yeast gro inh
COc1ccc(CNC(=O)C(c2ccco2)N(C(=O)Cc2cccs2)c2cccnc2)cc1 (configuration not stated),2,2,nt,-6,5,-18
COC(=O)c1cc(OC)c(OC)cc1NC(=O)c1cc(-c2ccccc2)nc2ccccc12,3,0,2,-5,-1,-59
Cc1cc(C)nc(Nc2ncc(O)n2-c2ccccc2)n1,4,0,3,7,5,64*
COC(=O)/C=c1/s/c(=C(/C#N)C(=O)N2CCOCC2)n(-c2ccccc2)c1=O,0,2,-2,4,-3,-2
Cc1ccc2nc(-c3ccc(NC(=O)CNC4CC4)cc3)sc2c1,0,-1,nt,-6,4,59*
CC1=C(OC(=O)c2ccc(Br)cc2)C(C)(C)C(c2ccccc2)OC1=O (configuration not stated),1,3,5,4,5,-12
COc1ccc(CNc2nc(NCc3ccc(OC)cc3)n(C(C)=O)n2)cc1,6,5,5,-5,-7,-7
Cc1cc(C)nc(NC(=O)c2ccc(Cl)c([N+](=O)[O-])c2)n1,nt,nt,nt,9,7,nt
Clc1ccc(-n2nnc(-c3cccnc3Cl)n2)cc1Cl,6,3,nt,-2,7,4
COc1ccc(OC)c2sc(Cl)nc12,-1,1,nt,3,-9,3
O=C(Nc1ccc(Cl)c(Cl)c1)O/N=C/c1ccncc1,1,2,0,6,0,74*
O=C(CN1C(=O)NC2(CCCCCC2)C1=O)N1CCN(S(=O)(=O)c2ccccc2)CC1,4,0,nt,-5,-8,-8
CCOc1ccc(/C=C/C(=O)c2ccc(-c3ccccc3)cc2)cc1,3,8.9*,4,-3,18,-14
O=C(Nc1ccccc1N1CCOCC1)c1cccnc1,6,1,nt,11,-3,-11
COc1ccc(C2SCC(=O)N2CC23CC4CC(CC(C4)C2)C3)cc1 (configuration not stated),6,1,1,-11,2,76*
COC(=O)Cc1c[nH]c2ccc(OCC(O)CNC(C)C)cc12 (configuration not stated),-14,0,0,88*,101*,11
O=c1cc(N2CCN(Cc3ccccc3)CC2)[nH]c(=O)n1-c1cccc(C(F)(F)F)c1,-1,0,2,5,-14,1
Fc1ccc(-c2csc3[n+]2CCS3)cc1,10,2,6,1,-1,70*
O=[N+]([O-])c1ccccc1N/N=C/c1cccc(O)c1O,nt,nt,nt,0,33,nt
O=C(/C=C/c1ccc2c(c1)OCO2)NCCSCc1ccc(Cl)cc1,37*,0,23*,-16,-37,-8
CCOC(=O)n1ccc(C(=O)Nc2ccccc2F)n1,-10,-2,0,-8,-3,nt
Cc1ccc(-n2cccc2C(=S)N=P(N(C)C)(N(C)C)N(C)C)cc1,2,2,2,-4,-1,65*
Cc1ccc(Cn2c(Cc3ccccc3)nc3ccccc32)cc1,-2,2,3,9,1,71*
CC1(C)CC(=O)C(Sc2ccccc2C(=O)O)=C(O)C1,-4,0,1,-6,16,-12
O=C(c1csc(Nc2ccccc2Cl)n1)N1CCCC1,-5,0,0,17,22,69*
SMILES,NPY Y1 blocker,RAM network inh,NPY Y2 blocker,NPY-Y2 PAM-ag,NPY1 pot ag,WT yeast gro inh
Cc1cc(C)nc(/N=c2/ssnc2Cl)c1,11,0,5,-1,14,63*
Cc1ccc(C)c(SCC(=O)OC/C(O)=C(\C#N)c2nc3ccccc3[nH]2)c1,5,8.5*,nt,-11,-5,-17
O=C1c2ccccc2C2=Nc3ccccc3SC(c3ccc(Cl)cc3)C12 (configuration not stated),-4,6,-4,19,38,83*
CCCc1cc(-c2n[nH]c(=S)n2CC)cs1,12,-1,nt,-15,-24,39
CCN1CCN(C(=O)Nc2cccc(C(F)(F)F)c2)CC1,2,3,-1,3,-16,1
CC(=O)Nc1cccc(Oc2ncnc3scc(-c4ccc(C(C)C)cc4)c23)c1,7,8,-2,-21,-15,72*
O=C(N/N=C/c1c(Cl)cccc1Cl)c1n[nH]c2c1CCCC2,-4,2,3,-9,7,75*
Cc1cc([N+](=O)[O-])nn1CCCC(=O)Nc1cc(Oc2ccccc2)cc([N+](=O)[O-])c1,-3,10*,-1,2,8,11
CC1=CC(C)(C)N(C(=O)c2ccc(F)cc2)c2cc3c(cc21)OCO3,11,2,11,3,-7,71*
O=C(Nc1ccccn1)c1cc(-c2cccc(Cl)c2)nc2ccccc12,14,4,nt,-38,-62,65*
CCn1ccnc1CN1CCc2c([nH]c3ccccc23)C1C1CCCCC1 (configuration not stated),8,1,nt,-20,0,65*
CCc1ccccc1SCc1noc(C(=O)NCC2CCCO2)c1C(=O)O (configuration not stated),2,2,4,-21,-8,4
Fc1ccccc1Sc1ccccc1CNC1=NCCN1,3,0,4,2,-7,80*
O=C(O)CNC(=O)/C(=C\c1ccc2c(c1)OCO2)NC(=O)c1ccc(Br)cc1,5,2,nt,9,4,-11
Cc1nc(N2N=C3/C(=C/c4ccc(F)cc4)CCCC3C2c2ccc(F)cc2)sc1C(=O)N(C)C (configuration not stated),5,5,11,-2,-11,74*
CCOC(=O)N(NC(=O)C(O)(c1ccccc1)c1ccccc1)c1ccccc1,46*,3,20*,1,-28,8
CCOc1ccc(/C=C/C(=O)Nc2cccc(C(C)=O)c2)cc1,-1,9.7*,2,-12,-10,8
C/C(CC(=O)Nc1ccc(N(C)C)cc1)=N\NC(=O)c1cnccn1,0,0,3,-6,13,4
COc1ccc(CCn2c(-c3ccc(Cl)cc3)n[nH]c2=S)cc1OC,1,0,nt,9,-10,-19
S=C(NCCc1ccccc1)N/N=C/c1c(Cl)cccc1Cl,22*,4,23*,-17,-41,6
C=CCc1ccccc1OCC(O)CNC (configuration not stated),-21,1,0,101*,110*,14
CC(=O)OCC(=O)Nc1ccc([N+](=O)[O-])cc1Cl,-3,1,nt,-1,-10,-7

# Screening data (PubChem BioAssay)
